Measurements as given in ChEMBL document CHEMBL4414600, “Discovery of a Furanopyrimidine-Based Epidermal Growth Factor Receptor Inhibitor (DBPR112) as a Clinical Candidate for the Treatment of Non-Small Cell Lung Cancer” (J Med Chem, 2019).
Activity calls are given as the source filed them. The rule behind the calls is not given here.

Columns and labels:
[1] = tested on: NCI-H1975; assay: Cytotoxicity in human NCI-H1975 cells assessed as reduction in cell viability incubated for 96 hrs by MTS method; assay type: functional
[2] = biological target: Epidermal growth factor receptor (Homo sapiens, UniProt P00533, L858R/T790M)
Chain of Epidermal growth factor receptor (Homo sapiens, UniProt P00533, L858R/T790M) (P00533 25-1210 T790M/L858R limits assumed): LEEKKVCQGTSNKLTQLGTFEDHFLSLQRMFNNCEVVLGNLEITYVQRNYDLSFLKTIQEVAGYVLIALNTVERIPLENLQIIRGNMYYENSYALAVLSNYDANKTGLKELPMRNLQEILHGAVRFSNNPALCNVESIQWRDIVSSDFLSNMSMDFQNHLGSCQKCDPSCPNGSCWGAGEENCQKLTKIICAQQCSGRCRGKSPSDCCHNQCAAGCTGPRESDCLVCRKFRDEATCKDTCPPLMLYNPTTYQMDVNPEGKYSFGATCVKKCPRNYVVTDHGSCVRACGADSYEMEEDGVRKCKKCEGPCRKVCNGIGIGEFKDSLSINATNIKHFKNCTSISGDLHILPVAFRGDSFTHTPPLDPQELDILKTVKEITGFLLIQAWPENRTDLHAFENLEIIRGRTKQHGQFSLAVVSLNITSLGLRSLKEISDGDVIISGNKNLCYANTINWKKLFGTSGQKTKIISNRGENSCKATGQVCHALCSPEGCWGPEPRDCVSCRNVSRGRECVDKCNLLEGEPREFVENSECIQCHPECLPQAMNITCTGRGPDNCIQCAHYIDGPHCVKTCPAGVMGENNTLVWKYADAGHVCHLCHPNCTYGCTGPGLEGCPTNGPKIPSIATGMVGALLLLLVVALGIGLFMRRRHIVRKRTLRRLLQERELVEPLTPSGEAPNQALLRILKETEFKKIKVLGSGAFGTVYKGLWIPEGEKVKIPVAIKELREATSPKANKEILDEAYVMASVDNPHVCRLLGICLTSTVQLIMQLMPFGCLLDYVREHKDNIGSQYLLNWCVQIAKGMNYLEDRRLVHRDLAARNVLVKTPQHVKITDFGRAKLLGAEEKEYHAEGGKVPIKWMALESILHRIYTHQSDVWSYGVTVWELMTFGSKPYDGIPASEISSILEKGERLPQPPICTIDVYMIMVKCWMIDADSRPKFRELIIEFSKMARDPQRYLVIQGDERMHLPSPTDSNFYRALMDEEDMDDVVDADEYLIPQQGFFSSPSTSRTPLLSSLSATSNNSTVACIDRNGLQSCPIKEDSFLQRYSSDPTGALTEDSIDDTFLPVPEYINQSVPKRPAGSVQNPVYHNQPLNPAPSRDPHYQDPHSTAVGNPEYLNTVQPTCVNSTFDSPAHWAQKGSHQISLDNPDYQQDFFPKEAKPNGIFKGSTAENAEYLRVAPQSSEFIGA

[3] = tested on: HCC827; assay: Cytotoxicity in human HCC827 cells assessed as reduction in cell viability incubated for 96 hrs by MTS method; assay type: functional
[4] = biological target: Epidermal growth factor receptor (Homo sapiens, UniProt P00533)
Chain of Epidermal growth factor receptor (Homo sapiens, UniProt P00533) (P00533 whole entry): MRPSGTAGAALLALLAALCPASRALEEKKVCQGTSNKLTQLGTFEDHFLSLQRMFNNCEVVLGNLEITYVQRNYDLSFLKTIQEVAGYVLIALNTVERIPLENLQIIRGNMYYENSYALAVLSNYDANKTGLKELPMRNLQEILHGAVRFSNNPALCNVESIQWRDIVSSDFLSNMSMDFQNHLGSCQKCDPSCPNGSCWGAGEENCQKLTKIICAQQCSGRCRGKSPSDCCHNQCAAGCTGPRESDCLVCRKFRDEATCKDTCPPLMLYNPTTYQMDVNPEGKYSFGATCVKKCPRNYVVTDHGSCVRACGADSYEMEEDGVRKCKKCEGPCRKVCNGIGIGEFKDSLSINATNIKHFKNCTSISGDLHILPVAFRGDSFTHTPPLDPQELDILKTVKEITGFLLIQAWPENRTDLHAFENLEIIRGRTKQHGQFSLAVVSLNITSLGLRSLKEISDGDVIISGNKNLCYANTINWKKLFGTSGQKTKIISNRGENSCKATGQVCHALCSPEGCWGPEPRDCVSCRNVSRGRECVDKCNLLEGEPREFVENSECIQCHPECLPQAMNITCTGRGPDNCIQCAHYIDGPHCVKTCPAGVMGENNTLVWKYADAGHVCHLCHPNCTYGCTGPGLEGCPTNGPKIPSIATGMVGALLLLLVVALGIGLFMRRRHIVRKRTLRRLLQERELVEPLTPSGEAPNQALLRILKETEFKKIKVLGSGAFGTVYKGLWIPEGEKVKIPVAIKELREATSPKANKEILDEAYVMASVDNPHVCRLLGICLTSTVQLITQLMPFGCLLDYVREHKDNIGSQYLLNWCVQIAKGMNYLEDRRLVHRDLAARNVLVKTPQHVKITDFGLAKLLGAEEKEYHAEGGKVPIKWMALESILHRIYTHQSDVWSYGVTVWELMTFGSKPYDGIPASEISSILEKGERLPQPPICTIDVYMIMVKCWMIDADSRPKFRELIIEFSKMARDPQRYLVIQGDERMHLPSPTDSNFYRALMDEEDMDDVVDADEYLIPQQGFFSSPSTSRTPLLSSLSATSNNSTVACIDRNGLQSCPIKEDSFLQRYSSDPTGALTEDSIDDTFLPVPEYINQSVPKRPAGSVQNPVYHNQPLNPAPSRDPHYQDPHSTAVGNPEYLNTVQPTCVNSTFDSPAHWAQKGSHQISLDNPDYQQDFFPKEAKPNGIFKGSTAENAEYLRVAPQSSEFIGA

[5] = Inhibition of GST-tagged human EGFR D770GY mutant using poly(Glu, Tyr) 4:1 substrate incubated for 120 mins by kinase-Glo plus luminescent kinase assay
[6] = tested on: A-431; assay: Cytotoxicity in human A431 cells assessed as reduction in cell viability incubated for 96 hrs by MTS method; assay type: functional
[7] = Inhibition of GST-tagged human HER2 V777_G778insCG mutant mutant using poly(Glu, Tyr) 4:1 substrate incubated for 120 mins by kinase-Glo plus luminescent kinase assay
[8] = AUC (0 to infinity) in rat at 20 mg/kg, po; assay type: ADME, organism-based; design: dose 20 mg/kg, route oral, time infinity; conditions: in vivo
How it was run: (§1)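 Rat pharmacokinetics: single IV injection at 5 mg/kg or oral dosing at 20 mg/kg (23.6 mg/kg oral for one compound). Plasma parameters t1/2, CL, Vss, AUC(0-inf), Cmax, Tmax and oral bioavailability F were derived from the concentration–time profiles.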

[9] = Tmax in rat at 20 mg/kg, po; assay type: ADME, organism-based; conditions: in vivo; how it was run: as §1
[10] = Toxicity in nude BALB/c mouse xenografted with human NCI-H1975 cells assessed as induction of body weight loss at 15 mg/kg, po QD for 15 days relative to control; assay type: organism-based; conditions: in vivo, 360 h
How it was run: (§2)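 H1975 cells were grown in RPMI1640 with 10% heat-inactivated FBS at 37 °C, 5% CO2, and passaged by trypsin-EDTA. 5x10^6 cells in 0.1 ml PBS were injected subcutaneously at the right flank of BALB/c nude mice. Oral QD dosing for 15 days began at a mean tumor size of 147 mm³, n = 5 per group.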

[11] = Half life in rat at 20 mg/kg, po; assay type: ADME, organism-based; conditions: in vivo; how it was run: as §1
[12] = tested on: HCC827; conditions: Homo sapiens
[13] = tested on: NCI-H1975; assay: Antitumor activity against human NCI-H1975 cells xenografted in nude BALB/c mouse assessed as inhibition of tumor growth at 15 mg/kg, po QD for 15 days relative to control; assay type: functional; conditions: 360 h, read-out: TGI; how it was run: as §2
[14] = Oral bioavailability in rat at 20 mg/kg; assay type: ADME, organism-based; conditions: in vivo; how it was run: as §1
[15] = Toxicity in nude BALB/c mouse xenografted with human NCI-H1975 cells assessed as drug tolerability at 15 mg/kg, po QD for 15 days relative to control; assay type: organism-based; conditions: in vivo, 360 h; how it was run: as §2
[16] = Clearance in rat at 5 mg/kg, iv; assay type: ADME, organism-based; conditions: in vivo
[17] = AUC (0 to infinity) in rat at 5 mg/kg, iv; assay type: ADME, organism-based; design: dose 5 mg/kg, time infinity, route intravenous; conditions: in vivo
[18] = Half life in rat at 5 mg/kg, iv; assay type: ADME, organism-based; conditions: in vivo
[19] = Volume of distribution at steady state in rat at 5 mg/kg, iv; assay type: ADME, organism-based; conditions: in vivo, read-out: Vdss
[20] = Cmax in rat at 20 mg/kg, po; assay type: ADME, organism-based; design: dose 20 mg/kg, route oral; conditions: in vivo; how it was run: as §1
[21] = Toxicity in ICR mouse assessed as induction of skin rash at 100 mg/kg, po QD for 2 weeks; assay type: organism-based; conditions: in vivo, 336 h
[22] = Toxicity in ICR mouse assessed as induction of fur loss in nose and abdomen area at 100 mg/kg, po QD for 2 weeks; assay type: organism-based; conditions: in vivo, 336 h
[23] = Toxicity in athymic NU-Fox1nu nude mouse xenografted with human HCC827 cells assessed as induction of body weight loss at 20 mg/kg, po dosed via gavage for 5 days/week for 2 consecutive weeks; assay type: organism-based; conditions: in vivo, 120 h
How it was run: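 Male athymic NU-Fox1nu nude mice, 6–8 weeks old, were inoculated subcutaneously at the left flank with 5x10^6 HCC827 (exon 19 Del E746_A750) cells. Oral gavage began at a mean tumor size of about 500 mm³, in 1% methylcellulose/0.5% Tween 80/98.5% water, once daily on days 1-5 and 8-12. Tumor volume (V = 0.5 a × b², caliper) and body weight were tracked.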

[24] = biological target: Epidermal growth factor receptor (Homo sapiens, UniProt P00533, A763-Y764INSFHEA); assay: Inhibition of GST-tagged human EGFR A763_Y764insFHEA mutant using poly(Glu, Tyr) 4:1 substrate incubated for 120 mins by kinase-Glo plus luminescent kinase assay
Chain of Epidermal growth factor receptor (Homo sapiens, UniProt P00533, A763-Y764INSFHEA) (P00533 whole entry, looked up, stated change not applied): as the sequence (P00533 whole entry) above

[25] = biological target: Epidermal growth factor receptor (Homo sapiens, UniProt P00533, D770-N771INSNPG); assay: Inhibition of GST-tagged human EGFR D770_N771insNPG mutant using poly(Glu, Tyr) 4:1 substrate incubated for 120 mins by kinase-Glo plus luminescent kinase assay
Chain of Epidermal growth factor receptor (Homo sapiens, UniProt P00533, D770-N771INSNPG) (P00533 whole entry, looked up, stated change not applied): as the sequence (P00533 whole entry) above

SMILES	CC50 ([1]; Homo sapiens, NCI-H1975, 96 h) [nM]	IC50 [2] [nM]	CC50 ([3]; Homo sapiens, HCC827, 96 h) [nM]	IC50 [4] [nM]	other results
C=CS(=O)(=O)Nc1cccc(-c2c(-c3ccccc3)oc3ncnc(N[C@H](CO)c4ccccc4)c23)c1	7240	2460	2710	3670	
C/C=C/C(=O)Nc1cccc(-c2c(-c3ccccc3)oc3ncnc(N[C@H](CO)c4ccccc4)c23)c1	13200	> 10000	307	239	
CCOC(=O)/C=C/C(=O)Nc1cccc(-c2c(-c3ccccc3)oc3ncnc(N[C@H](CO)c4ccccc4)c23)c1	7010		516		
CCN(C/C=C/C(=O)Nc1cccc(-c2c(-c3ccccc3)oc3ncnc(N[C@H](CO)c4ccccc4)c23)c1)CCO	2410	117	19	13	
C=CC(=O)N1CCC(Oc2cc3c(Nc4ccc(Cl)c(Cl)c4F)ncnc3cc2OC)CC1 [POZIOTINIB]					IC50 [5]: 0.082 nM; CC50 ([6]; Homo sapiens, A-431, 96 h): 31 nM; IC50 [7]: 0.206 nM
CN(C)C/C=C/C(=O)Nc1cc2c(Nc3ccc(F)c(Cl)c3)ncnc2cc1O[C@H]1CCOC1 [AFATINIB]	224		14		AUC(0-inf) [8]: 676 ng·h/mL; Tmax [9]: 4.2 h; Activity [10]: Non-Toxic; half-life [11]: 6 h; TGI [12]: Active; inhibition in vivo at 15 mg/kg [13]: 65%; bioavailability [14]: 15.9%; Activity [15]: Non-Toxic; clearance [16]: 79.2 mL/min/kg; AUC(0-inf) [17]: 1060 ng·h/mL; half-life [18]: 5.7 h; Vd [19]: 28.7 L/kg; Cmax [20]: 75.2 ng/mL; Activity [21]: Toxic; Activity [22]: Toxic; Activity [23]: 5%
C=CC(=O)Nc1cccc(-c2c(C)sc3ncnc(N[C@H](CO)c4ccccc4)c23)c1	12600	1260	35	107	
CN(C)C/C=C/C(=O)Nc1cccc(-c2c(-c3ccccc3)oc3ncnc(N[C@@H](CO)c4ccccc4)c23)c1					CC50 [3]: 1050 nM
C=CC(=O)Nc1cccc(-c2c(-c3ccccc3)sc3ncnc(N[C@H](CO)c4ccccc4)c23)c1	10700	650	146	136	IC50 [5]: 4.82 nM; IC50 [24]: 1.15 nM; CC50 ([6]; Homo sapiens, A-431, 96 h): > 20000 nM; IC50 [25]: 17.8 nM; IC50 [7]: 369 nM
C=CC(=O)Nc1cccc(-c2coc3ncnc(N[C@H](CO)c4ccccc4)c23)c1	> 20000	> 10000	744	159	
CC#CC(=O)Nc1cccc(-c2c(-c3ccccc3)oc3ncnc(N[C@H](CO)c4ccccc4)c23)c1	6740	6370	182	64	
C=CC(=O)Nc1cc(Nc2nccc(-c3cn(C)c4ccccc34)n2)c(OC)cc1N(C)CCN(C)C [OSIMERTINIB]					IC50 [5]: 0.858 nM; CC50 [6]: […]; IC50 [7]: 3.31 nM
C=CC(=O)Nc1cccc(-c2noc3ncnc(N[C@H](CO)c4ccccc4)c23)c1	> 20000	4630	105	416	
C=CC(=O)Nc1cccc(-c2csc3ncnc(N[C@H](CO)c4ccccc4)c23)c1	> 20000	2320	56	82	
C=CC(=O)Nc1cccc(-c2c(-c3ccccc3)oc3ncnc(N[C@@H](CO)c4ccccc4)c23)c1					CC50 [1]: 13400 nM; CC50 [3]: 840 nM
CC(C)C/C=C/C(=O)Nc1cccc(-c2c(-c3ccccc3)oc3ncnc(N[C@H](CO)c4ccccc4)c23)c1	> 20000	> 10000	679	> 10000	
C=CC(=O)Nc1cccc(-c2c(Cl)sc3ncnc(N[C@H](CO)c4ccccc4)c23)c1	8660	1080	51	81	
O=C(O)/C=C/C(=O)Nc1cccc(-c2c(-c3ccccc3)oc3ncnc(N[C@H](CO)c4ccccc4)c23)c1	> 20000	> 10000	4120	3060	
C=CC(=O)Nc1cccc(-c2c(-c3ccccc3)oc3ncnc(N[C@H](CO)c4ccccc4)c23)c1					AUC(0-inf) [8]: 303 ng·h/mL; Tmax [9]: 1.2 h; CC50 [1]: 1260 nM; half-life [11]: 0.9 h; bioavailability [14]: 5.5%; clearance [16]: 76.5 mL/min/kg; AUC(0-inf) [17]: 1100 ng·h/mL; half-life [18]: 0.5 h; Vd [19]: 2.3 L/kg; CC50 [3]: 24 nM; Cmax [20]: 193 ng/mL
CCN(CC)C/C=C/C(=O)Nc1cccc(-c2c(-c3ccccc3)oc3ncnc(N[C@H](CO)c4ccccc4)c23)c1	2480	131	62	14	
O=C(/C=C/CN1CCOCC1)Nc1cccc(-c2c(-c3ccccc3)oc3ncnc(N[C@H](CO)c4ccccc4)c23)c1	2830	283	17	19	
O=C(/C=C/c1ccccc1)Nc1cccc(-c2c(-c3ccccc3)oc3ncnc(N[C@H](CO)c4ccccc4)c23)c1	> 20000	> 10000	1780	5000	
C=CC(=O)Nc1cccc(-c2c(C)oc3ncnc(N[C@H](CO)c4ccccc4)c23)c1	> 20000	1320	46	62	
C=CC(=O)Nc1cccc(-c2c(-c3ccccc3)oc3ncnc(N[C@H](C)c4ccccc4)c23)c1	4300	500	58	117	IC50 [5]: 0.641 nM; IC50 [24]: 0.214 nM; CC50 ([6]; Homo sapiens, A-431, 96 h): 449 nM; IC50 [25]: 1.48 nM; IC50 [7]: 8.13 nM
OC[C@@H](Nc1ncnc2oc(-c3ccccc3)c(-c3ccccc3)c12)c1ccccc1		> 10000	518		
C=CC(=O)Nc1cccc(-c2c(-c3ccccc3OC)oc3ncnc(N[C@H](CO)c4ccccc4)c23)c1	4080		34		IC50 [5]: 0.295 nM; CC50 ([6]; Homo sapiens, A-431, 96 h): > 8010 nM; IC50 [7]: 5.2 nM
